From ChEMBL document CHEMBL1914412, “Molecular modeling study and synthesis of novel dicationic flexible triaryl guanidines and imidamides as antiprotozoal agents” (Eur J Med Chem, 2011) come the findings set out here.

SMILES strings stand for the structures. A value given as a limit tells only on which side of the number the result lay.

One series has as its system Nucleic Acid. Briefly: Binding affinity to poly(dA-dT) DNA assessed as change in melting temperature at compound/polynucleotide ratio 0.3 in MES10 buffer by spectrophotometry. The class given is nucleic-acid assay.
Series [1] concerns Trypanosoma brucei rhodesiense. Put plainly: Antitrypanosomal activity against Trypanosoma brucei rhodesiense STIB900 after 72 hrs using alamar blue staining by microplate fluorometric analysis. The class given is functional, organism-based. As to conditions: STIB900, 72 h. A digest of the protocol: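 STIB 900 trypanosome suspension with serial drug dilutions, 37 °C, 5% CO₂, 72 h; Alamar Blue added and incubation continued 2–4 h. Two independent runs, each in duplicate.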

For series [2], the system named is Plasmodium falciparum. Briefly: Antiplasmodial activity against Plasmodium falciparum K1 infected in human red blood cells assessed as [3H]hypoxanthine incorporation after 48 hrs by liquid scintillation counting. The class given is functional, organism-based.
The nature of series [3]: Selectivity index, ratio of IC50 for Trypanosoma brucei rhodesiense STIB900 to IC50 for Plasmodium falciparum K1. The class given is functional.
The test system of a further series is L6. Put plainly: Cytotoxicity against rat L6 cells after 72 hrs by alamar blue staining-based microplate fluorometric analysis. In kind it is cell-based. As to conditions: L6, 72 h.
Series [4] is described as follows: Ratio of IC50 for compound to IC50 for pentamidine for rat L6 cells. In kind it is cell-based. As to conditions: read-out: Ratio IC50.
The subject of series [5] is Plasmodium falciparum. Briefly: Ratio of IC50 for pentamidine to IC50 for compound for Plasmodium falciparum K1. In kind it is functional.

In the case of `CC(C)(C)c1ccc(C(=N)Nc2ccc(Oc3cccc(Oc4ccc(NC(=N)c5ccc(C(C)(C)C)cc5)cc4)c3)cc2)cc1`, the ΔTm with Nucleic Acid came to 0 °C. Moreover, the half-inhibitory concentration (IC50) in series [1] amounted to 2780 nM; in the series on Plasmodium falciparum [2], 627 nM; with L6, 81.4 µM. In addition, the Ratio IC50 in series [3] stood at 4.4. For the same molecule, the selectivity ratio in series [4] was 39.
Take `N=C(Nc1ccc(Oc2ccc(Oc3ccc(NC(=N)c4ccccc4)cc3)cc2)cc1)c1ccccc1`: the thermal shift (ΔTm) in the series on Nucleic Acid was 5 °C. Besides, the IC50 in series [1] was determined as 863 nM; in the series with Plasmodium falciparum [2] it was 71.5 nM; in the series on L6, 2.8 µM. Further, the Ratio IC50 in series [3] turned out to be 12.1. Besides, in series [4], the selectivity ratio was found to be 1.3.
With `N=C(Nc1ccc(Oc2ccc(Oc3ccc(NC(=N)C4CCCCC4)cc3)cc2)cc1)C1CCCCC1`, the thermal shift (ΔTm) with Nucleic Acid turned out to be 2.1 °C. Further, the values for the concentration for half-maximal inhibition (IC50) (in series [1]; in the series with Plasmodium falciparum [2]; with L6) were 427 nM, 259 nM and 3.1 µM, respectively. Besides, the Ratio IC50 in series [3] came to 1.6. The selectivity ratio in series [4] is 1.5.
`N=C(Nc1ccc(Oc2cccc(Oc3ccc(NC(=N)c4ccccc4)cc3)c2)cc1)c1ccccc1`: the ΔTm in the series on Nucleic Acid came out at 2 °C. For the same molecule, the IC50 in series [1] worked out at 1040 nM; with Plasmodium falciparum [2] it was 251 nM; in the series with L6, 0.9 µM. Also, the Ratio IC50 in series [3] was 4.2. For the same molecule, the selectivity ratio in series [4] was 0.43.
Turning to `CC(C)/N=C(\N)Nc1ccc(Oc2ccc(Oc3ccc(N/C(N)=N/C(C)C)cc3)cc2)cc1.Cl.Cl`, the ΔTm with Nucleic Acid worked out at 0 °C. The IC50 in series [1] amounted to 160 nM; with Plasmodium falciparum [2], 17.2 nM; in the series with L6, 19.6 µM. In addition, the Ratio IC50 in series [3] was found to be 9.3; in the series on Plasmodium falciparum [5], 2.7. Further, the selectivity ratio in series [4] was found to be 9.3.
On to `N=C(Nc1ccc(Oc2ccc(Oc3ccc(NC(=N)c4ccc(-c5ccccc5)cc4)cc3)cc2)cc1)c1ccc(-c2ccccc2)cc1`, for which the shift in melting temperature (ΔTm) with Nucleic Acid is 0.1 °C. For the same molecule, the IC50 was 612 nM in series [1], 63.3 nM with Plasmodium falciparum [2] and more than 120 µM in the series with L6. The Ratio IC50 in series [3] turned out to be 9.6. For the same molecule, the selectivity ratio in series [4] is 60.
Take `CC(C)(C)c1ccc(C(=N)Nc2ccc(Oc3ccc(Oc4ccc(NC(=N)c5ccc(C(C)(C)C)cc5)cc4)cc3)cc2)cc1`: the ΔTm with Nucleic Acid worked out at 0 °C. The figures for the IC50 (in series [1]; in the series with Plasmodium falciparum [2]; with L6) were 400 nM, 60 nM and 1.5 µM, respectively. Further, the Ratio IC50 in series [3] worked out at 6.7. The selectivity ratio in series [4] stood at 0.71.
Regarding `C/N=C(\N)Nc1ccc(Oc2cccc(Oc3ccc(N/C(N)=N/C)cc3)c2)cc1.Cl.Cl`, in the series with Nucleic Acid, the shift in melting temperature (ΔTm) turned out to be 0.1 °C. Also, the half-maximal inhibitory concentration (IC50) in series [1] is 318 nM; in the series on Plasmodium falciparum [2] it was 21.5 nM; with L6 it was 45.7 µM. The Ratio IC50 in series [3] turned out to be 14.8; in the series on Plasmodium falciparum [5], 2.2. Further, the selectivity ratio in series [4] was determined as 22.
Turning to `CC(C)/N=C(\N)Nc1ccc(Oc2cccc(Oc3ccc(N/C(N)=N/C(C)C)cc3)c2)cc1.Cl.Cl`, the shift in melting temperature (ΔTm) in the series on Nucleic Acid was found to be 0 °C. The half-inhibitory concentration (IC50) in series [1] turned out to be 155 nM; with Plasmodium falciparum [2], 38.2 nM; in the series with L6, 82.1 µM. Moreover, the Ratio IC50 is 4.1 in series [3] and 1.2 in the series with Plasmodium falciparum [5]. Moreover, the selectivity ratio in series [4] amounted to 39.
Consider `N=C(N)Nc1ccc(Oc2ccc(Oc3ccc(NC(=N)N)cc3)cc2)cc1`, for which the ΔTm in the series with Nucleic Acid was determined as 2.1 °C. Further, the IC50 was 151 nM in series [1], 26.5 nM in the series on Plasmodium falciparum [2] and 11.6 µM in the series on L6. Besides, the Ratio IC50 in series [3] came to 5.7. In addition, the selectivity ratio in series [4] is 5.5.
`C/N=C(/N)Nc1ccc(Oc2ccc(Oc3ccc(N/C(N)=N/C)cc3)cc2)cc1.Cl.Cl`: in the series on Nucleic Acid, the ΔTm amounted to 0.8 °C. Besides, the half-inhibitory concentration (IC50) came to 155 nM in series [1], 14.1 nM in the series on Plasmodium falciparum [2] and 57.3 µM with L6. Also, the Ratio IC50 in series [3] stood at 11; in the series on Plasmodium falciparum [5] it was 3.3. Further, the selectivity ratio in series [4] turned out to be 27.
Consider `N=C(Nc1ccc(Oc2cccc(Oc3ccc(NC(=N)c4ccc(-c5ccccc5)cc4)cc3)c2)cc1)c1ccc(-c2ccccc2)cc1`, for which the ΔTm in the series on Nucleic Acid stood at 0 °C. Moreover, the results for the IC50 (in series [1]; in the series with Plasmodium falciparum [2]; with L6) were 82300 nM, 4700 nM and 9.1 µM, respectively. The Ratio IC50 in series [3] was found to be 17. The selectivity ratio in series [4] is 4.3.
As to `N=C(Nc1ccc(Oc2cccc(Oc3ccc(NC(=N)C4CCCCC4)cc3)c2)cc1)C1CCCCC1`, in the series on Nucleic Acid, the shift in melting temperature (ΔTm) came to 0 °C. Further, the IC50 in series [1] was determined as 395 nM; in the series with Plasmodium falciparum [2] it was 307 nM; with L6, 3.9 µM. For the same molecule, in series [3], the Ratio IC50 was found to be 1.3. For the same molecule, the selectivity ratio in series [4] was determined as 1.9.
`N=C(N)Nc1ccc(Oc2cccc(Oc3ccc(NC(=N)N)cc3)c2)cc1`: the ΔTm in the series with Nucleic Acid stood at 1.1 °C. In addition, the results for the IC50 (in series [1]; in the series on Plasmodium falciparum [2]; in the series with L6) were 171 nM, 27 nM and 10.6 µM, respectively. Further, the Ratio IC50 in series [3] worked out at 6.3. Further, the selectivity ratio in series [4] amounted to 5.
